Assay [1] is described as follows: Inhibitory constant for [3H]YM-09151-2 binding to Dopamine receptor D2-like in porcine striatal membranes; NA= not active until 1e-5M. In kind it is cell membranes, Sus scrofa.
Assay [2] is described as follows: Inhibitory constant for [3H]YM-09151-2 binding to Dopamine receptor D2-like in porcine striatal membranes. In kind it is cell membranes, Sus scrofa, Striatum, Membrane.
The species named for assay [3] is Rattus norvegicus. Kind of assay: Amount of cGMP level in rat neostriatal membranes after incubation at 10 uM. In kind it is functional. The method in brief: (§1)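 Rat striatal membranes in 0.1 M phosphate buffer pH 7.0 with MgCl2 and 2.25 mM IBMX at 37 °C; reaction started with 54 µM GTP, 60 min at 37 °C; compounds at 0.1, 1.0, 10 µM. Stopped with HCl, boiled 5 min, centrifuged, filtered; cGMP measured by reverse-phase HPLC at 254 nm against standards, confirmed by cGMP EIA; mean ± SEM of triplicates.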

For assay [4], the species on record is Rattus norvegicus. Description: Amount of cGMP level in rat neostriatal membranes after incubation at 0.1 uM. In kind it is functional. The essentials:
as §1

For assay [5], the species on record is Rattus norvegicus. Description: Amount of cGMP level in rat neostriatal membranes after incubation at 1.0 uM. In kind it is functional. The essentials:
as §1

The species named for assay [6] is Rattus norvegicus. Kind of assay: Amount of cAMP level in rat neostriatal membranes after incubation at 1 uM. The class given is functional. The method in brief: (§2)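 Rat striatal membranes; adenylyl cyclase reaction in 0.1 M Tris-HCl pH 8.3, 10 mM MgCl2, 0.1 M KCl, 37 °C, 60 min; compounds at 1, 10, 100 µM. Stopped with HCl (final 0.01 M) plus 5 min boiling, centrifuged, filtered. cAMP quantified by reverse-phase HPLC at 254 nm against standards, confirmed by cAMP EIA; pmol/mg protein, mean ± SEM of triplicates.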
On the technique in general: Changes in cAMP serve as a functional read-out for many G protein-coupled receptors.

The species named for assay [7] is Rattus norvegicus. Description: Amount of cAMP level in rat neostriatal membranes after incubation at 100 uM. The class given is functional. The method in brief:
as §2

The species named for assay [8] is Rattus norvegicus. Description: Amount of cAMP level in rat neostriatal membranes after incubation at 10 uM. In kind it is functional. The essentials:
as §2

The species named for assay [9] is Rattus norvegicus. Kind of assay: Decrease of basal cAMP concentration mediated by striatal adenylyl cyclase activity in rat neostriatal membrane at 100 uM. The class given is functional. The essentials:
as §2

Assay [10] is filed under the species Rattus norvegicus. Kind of assay: Amount of cGMP in rat neostriatal membranes after incubation at 10 uM. In kind it is functional. The essentials:
as §1

The species named for assay [11] is Rattus norvegicus. Kind of assay: Amount of cGMP in rat neostriatal membranes after incubation at 0.1 uM. In kind it is functional. The essentials:
as §1

For assay [12], the species on record is Rattus norvegicus. Kind of assay: Amount of cGMP in rat neostriatal membranes after incubation at 1.0 uM. The class given is functional. The method in brief:
as §1

In assay [13] the target is Adenylate cyclase type 2 (Rattus norvegicus) (UniProt P26769). Kind of assay: Inhibition of basal striatal adenylyl cyclase activity in rat neostriatal membrane at 100 uM. The class given is functional, cell membranes. The method in brief: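 Rat striatal membranes incubated 60 min at 37 °C in 0.1 M Tris-HCl pH 8.3, 10 mM MgCl2, 0.1 M KCl. Reaction stopped with HCl (0.01 M final) and 5 min boiling. Filtered supernatant analysed for cAMP by reverse-phase HPLC at 254 nm against standards, confirmed by cAMP EIA. Tested at 1, 10 and 100 µM. Triplicates reported as mean ± SEM.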

Assay [14] can be described thus: Inhibitory constant for Dopamine receptor D1-like.
Assay [15] can be described thus: Inhibitory constant for Dopamine receptor D2-like.

Results on 30 molecules are retold here after ChEMBL document CHEMBL1143580 (J Med Chem, 2005).

The Ki is a dissociation constant, usually derived from enzyme kinetics or from competition with a known ligand. A low value points to a stronger hold on the target. Broadly, the inhibition is the drop in the measured response relative to a control, in per cent. A high value points to a response far below the control.

The structures appear in SMILES notation.

Adenylate cyclase type 2 (Rattus norvegicus), sequence (P26769 whole entry): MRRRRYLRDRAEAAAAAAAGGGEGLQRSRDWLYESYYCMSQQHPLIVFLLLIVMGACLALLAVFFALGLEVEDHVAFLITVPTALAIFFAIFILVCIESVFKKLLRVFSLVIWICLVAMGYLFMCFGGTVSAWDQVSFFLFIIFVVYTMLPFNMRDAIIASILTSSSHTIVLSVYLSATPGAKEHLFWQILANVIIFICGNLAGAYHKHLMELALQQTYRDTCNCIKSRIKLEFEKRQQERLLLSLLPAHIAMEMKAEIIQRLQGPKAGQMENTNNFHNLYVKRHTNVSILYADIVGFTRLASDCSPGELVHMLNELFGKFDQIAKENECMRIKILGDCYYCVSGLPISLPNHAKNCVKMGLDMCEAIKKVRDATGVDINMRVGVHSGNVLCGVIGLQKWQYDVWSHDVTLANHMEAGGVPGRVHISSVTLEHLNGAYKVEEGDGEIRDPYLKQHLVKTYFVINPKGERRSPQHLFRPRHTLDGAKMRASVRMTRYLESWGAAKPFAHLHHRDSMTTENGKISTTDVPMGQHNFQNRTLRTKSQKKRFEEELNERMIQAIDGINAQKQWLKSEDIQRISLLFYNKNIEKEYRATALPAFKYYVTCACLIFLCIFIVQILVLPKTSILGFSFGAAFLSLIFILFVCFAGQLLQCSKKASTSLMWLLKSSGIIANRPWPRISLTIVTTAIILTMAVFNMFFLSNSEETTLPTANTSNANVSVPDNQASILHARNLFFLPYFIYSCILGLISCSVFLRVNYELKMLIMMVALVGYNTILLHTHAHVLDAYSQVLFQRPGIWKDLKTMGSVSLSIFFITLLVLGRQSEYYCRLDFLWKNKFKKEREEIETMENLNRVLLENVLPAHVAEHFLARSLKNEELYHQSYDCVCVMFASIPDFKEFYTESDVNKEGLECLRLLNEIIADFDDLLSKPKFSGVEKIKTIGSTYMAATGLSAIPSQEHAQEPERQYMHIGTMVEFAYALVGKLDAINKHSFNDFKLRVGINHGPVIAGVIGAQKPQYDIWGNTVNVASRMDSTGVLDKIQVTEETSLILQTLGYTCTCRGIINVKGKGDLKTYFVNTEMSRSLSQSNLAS

In the case of `Br.CN(C)[C@@H]1Cc2cc(O)c(F)cc2[C@H]1c1ccccc1`, the inhibition constant Ki result in assay [1] is on record as “Not Active”.
The molecule `COc1cc2c(cc1F)C[C@@H](N(C)C)[C@@H]2c1ccccc1` displayed a Ki in assay [2] of 1.9 µM.
In the case of `CCCN(CCC)[C@@H]1Cc2cc(F)c(OC)cc2[C@H]1c1ccccc1`, the cGMP content (pmol/mg protein) in the assay filed under Rattus norvegicus [3] was found to be 5.79; in the assay filed under Rattus norvegicus [4], 10.6; in the assay listed under Rattus norvegicus [5] it was 6.97. Moreover, the Ki in [2] was found to be 0.17 µM.
The molecule `CCCN(CCC)[C@@H]1Cc2cc(O)c(F)cc2[C@H]1c1ccccc1` registered a Ki in assay [2] of 12 µM.
With `CCN1CCCC1CNC(=O)c1cc(S(N)(=O)=O)ccc1OC` (stereo not drawn), the cGMP content (pmol/mg protein) worked out at 17.7 in the assay filed under Rattus norvegicus [3], 12.5 in the assay listed under Rattus norvegicus [4] and 17.3 in the assay listed under Rattus norvegicus [5].
As to `CCCN(C)[C@@H]1Cc2cc(F)c(O)cc2[C@H]1c1ccccc1`, the cGMP content (pmol/mg protein) in the assay filed under Rattus norvegicus [3] came to 1.78; in the assay filed under Rattus norvegicus [4], 10.9; in the assay filed under Rattus norvegicus [5] it was 5.79. Besides, the cAMP content (pmol/mg protein) in the assay listed under Rattus norvegicus [6] was 103; in the assay listed under Rattus norvegicus [7], 74.4; in the assay filed under Rattus norvegicus [8], 93. Also, in [2], affinity was put at a Ki of 0.65 µM. In the assay filed under Rattus norvegicus [9], this molecule gave a Decrease of 30%.
`CCCN(CCC)[C@@H]1Cc2cc(OC)c(F)cc2[C@H]1c1ccccc1` had a Ki in assay [2] of 0.55 µM.
Same read-out and setting: the figure for `N[C@@H]1Cc2cc(F)c(O)cc2[C@H]1c1ccccc1` is 19 µM.
Consider `NCCc1ccc(O)c(O)c1`, for which the cGMP content (pmol/mg protein) stood at 4.02 in the assay filed under Rattus norvegicus [3], 11.7 in the assay filed under Rattus norvegicus [4] and 6.15 in the assay listed under Rattus norvegicus [5]. Further, the cAMP content (pmol/mg protein) in the assay listed under Rattus norvegicus [6] turned out to be 95.1; in the assay filed under Rattus norvegicus [7], 85.6; in the assay listed under Rattus norvegicus [8], 89.8.
The molecule `CN(C)[C@@H]1Cc2cc(F)c(O)cc2[C@H]1c1ccccc1` yielded a Ki in assay [2] of 4.5 µM.
Take `Oc1cc2c(cc1O)C(c1ccccc1)CNCC2` (stereo not drawn): the cGMP content (pmol/mg protein) in the assay listed under Rattus norvegicus [3] was determined as 18.2; in the assay filed under Rattus norvegicus [4] it was 12.4; in the assay filed under Rattus norvegicus [5], 17.4.
For `CCCN(CCC)[C@@H]1Cc2cc(F)c(O)cc2[C@H]1c1ccccc1`, the cGMP content (pmol/mg protein) came out at 4.37 in the assay listed under Rattus norvegicus [3], 11.6 in the assay filed under Rattus norvegicus [4] and 7.32 in the assay filed under Rattus norvegicus [5]. The molecule further gave a Ki in assay [2] of 0.92 µM.
Take `C=CCN(C)[C@@H]1Cc2cc(F)c(O)cc2[C@H]1c1ccccc1`: the Ki in [2] is 0.96 µM.
Take `CN1CCc2cc(Cl)c(O)cc2[C@@H](c2ccccc2)C1`: the cGMP content (pmol/mg protein) in the assay filed under Rattus norvegicus [10] was 6.15; in the assay listed under Rattus norvegicus [11], 11.5; in the assay listed under Rattus norvegicus [12] it was 6.62.
Turning to `CCCN(C)[C@@H]1Cc2cc(O)c(F)cc2[C@H]1c1ccccc1`, the results for the cGMP content (pmol/mg protein) in the assay listed under Rattus norvegicus [3], in the assay listed under Rattus norvegicus [4] and in the assay filed under Rattus norvegicus [5] were 5.56, 11.5 and 7.45, respectively. The same molecule came in with a Ki in assay [2] of 0.24 µM.
On to `C=CCN(C)[C@@H]1Cc2cc(F)c(OC)cc2[C@H]1c1ccccc1`, for which the Ki in [2] worked out at 0.64 µM.
Still for that read-out and setting: the figure for `CN[C@@H]1Cc2cc(O)c(F)cc2[C@H]1c1ccccc1` is 4.3 µM; for `C=CCN(C)[C@@H]1Cc2cc(O)c(F)cc2[C@H]1c1ccccc1` it is 0.64 µM.
For the molecule `CCCN(C)[C@@H]1Cc2cc(OC)c(F)cc2[C@H]1c1ccccc1`, the cGMP content (pmol/mg protein) in the assay filed under Rattus norvegicus [3] was 3.78; in the assay filed under Rattus norvegicus [4], 11.2; in the assay filed under Rattus norvegicus [5], 4.96. Besides, the cAMP content (pmol/mg protein) in the assay filed under Rattus norvegicus [6] worked out at 105; in the assay listed under Rattus norvegicus [7] it was 84.6; in the assay listed under Rattus norvegicus [8], 103. Also, the inhibitory constant (Ki) in assay [2] amounted to 0.27 µM.
In the case of `CCCN(CCc1ccccc1)CCc1cccc(O)c1`, the cGMP content (pmol/mg protein) in the assay filed under Rattus norvegicus [3] was determined as 3.78; in the assay filed under Rattus norvegicus [4], 10.4; in the assay listed under Rattus norvegicus [5] it was 7.45. In addition, the cAMP content (pmol/mg protein) in the assay filed under Rattus norvegicus [6] stood at 104; in the assay filed under Rattus norvegicus [7], 79.3; in the assay filed under Rattus norvegicus [8], 93.1. In assay [13], this molecule registered an inhibition of 25%.
In assay [2], `C=CCN(C)[C@@H]1Cc2cc(OC)c(F)cc2[C@H]1c1ccccc1` gave a Ki of 0.31 µM.
On the same count and under the same terms, next, `CN[C@@H]1Cc2cc(F)c(O)cc2[C@H]1c1ccccc1`: 5.1 µM.
Still for that read-out and setting: next, `CN[C@@H]1Cc2cc(F)c(OC)cc2[C@H]1c1ccccc1`: 2.6 µM; `COc1cc2c(cc1F)[C@@H](c1ccccc1)[C@H](N(C)C)C2`: 4.3 µM.
For `CN1CCc2cc(F)c(O)cc2C1C1(c2ccccc2Cl)CC1` (stereo not drawn), the Ki was 0.00018 µM in assay [14] and 0.45 µM in assay [15].
Regarding `CCCN(C)[C@@H]1Cc2cc(F)c(OC)cc2[C@H]1c1ccccc1`, the cGMP content (pmol/mg protein) in the assay listed under Rattus norvegicus [3] stood at 3.9; in the assay listed under Rattus norvegicus [4] it was 10.4; in the assay listed under Rattus norvegicus [5] it was 6.86. This molecule also displayed an inhibitory constant (Ki) in assay [2] of 0.48 µM.
Molecule `COc1cc2c(cc1F)[C@@H](c1ccccc1)[C@H](N)C2` gave an inhibitory constant (Ki) in assay [2] of 12 µM.
The same measure, in the same setting: next, `CN[C@@H]1Cc2cc(OC)c(F)cc2[C@H]1c1ccccc1`: 3.1 µM.
Take `COc1cc2c(cc1F)C[C@@H](N)[C@@H]2c1ccccc1`: the Ki in [2] amounted to 17 µM.
With `N[C@@H]1Cc2cc(O)c(F)cc2[C@H]1c1ccccc1`, affinity in assay [2] was put at a Ki of 15 µM.
